Results taken from ChEMBL document CHEMBL4414663, “Pyrazole-4-Carboxamide (YW2065): A Therapeutic Candidate for Colorectal Cancer via Dual Activities of Wnt/β-Catenin Signaling Inhibition and AMP-Activated Protein Kinase (AMPK) Activation” (J Med Chem, 2019).
Activity calls are given as the source filed them. The rule behind the calls is not given here.

Tests used:
[1] = target: Protein kinase C theta type (Homo sapiens) (UniProt Q04759); experiment: Inhibition of PRKCQ (unknown origin) at 1000 nM relative to control
Protein kinase C theta type (Homo sapiens), sequence (Q04759 whole entry, looked up): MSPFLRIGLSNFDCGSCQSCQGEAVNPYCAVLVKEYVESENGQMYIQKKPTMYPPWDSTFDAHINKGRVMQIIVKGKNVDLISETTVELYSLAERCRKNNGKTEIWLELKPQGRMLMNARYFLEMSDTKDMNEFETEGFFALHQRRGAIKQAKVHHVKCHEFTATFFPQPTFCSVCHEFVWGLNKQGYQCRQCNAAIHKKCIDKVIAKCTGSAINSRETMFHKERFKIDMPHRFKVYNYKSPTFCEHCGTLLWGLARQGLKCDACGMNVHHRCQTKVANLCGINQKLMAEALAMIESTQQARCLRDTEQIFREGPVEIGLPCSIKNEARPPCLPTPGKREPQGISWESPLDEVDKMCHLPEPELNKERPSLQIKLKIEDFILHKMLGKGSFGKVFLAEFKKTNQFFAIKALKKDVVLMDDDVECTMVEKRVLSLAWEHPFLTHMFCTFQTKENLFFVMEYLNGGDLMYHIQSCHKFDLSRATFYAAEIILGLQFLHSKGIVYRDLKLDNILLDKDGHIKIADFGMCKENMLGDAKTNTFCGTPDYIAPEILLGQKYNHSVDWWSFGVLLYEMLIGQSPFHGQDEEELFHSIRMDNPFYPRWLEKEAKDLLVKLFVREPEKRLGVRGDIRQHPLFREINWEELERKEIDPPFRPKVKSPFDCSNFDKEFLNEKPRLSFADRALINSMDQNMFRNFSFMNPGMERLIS
In short: (§1)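 Single-concentration screen at 1000 nM against a 273-kinase panel, reported as percent inhibition.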

SW-620 [2] = experiment: Induction of apoptosis in human SW620 cells assessed as early apoptotic cells level at 1 uM incubated for 48 hrs by AAD-7 and FITC-annexin-V staining based flow cytometry (reference value: 18.6%); format: functional
[3] = target: Mitogen-activated protein kinase kinase kinase kinase 4 (Homo sapiens) (UniProt O95819); experiment: Inhibition of MAP4K4 (unknown origin) at 1000 nM relative to control; in short: as §1
Mitogen-activated protein kinase kinase kinase kinase 4 (Homo sapiens), sequence (O95819 2-1239 limits assumed): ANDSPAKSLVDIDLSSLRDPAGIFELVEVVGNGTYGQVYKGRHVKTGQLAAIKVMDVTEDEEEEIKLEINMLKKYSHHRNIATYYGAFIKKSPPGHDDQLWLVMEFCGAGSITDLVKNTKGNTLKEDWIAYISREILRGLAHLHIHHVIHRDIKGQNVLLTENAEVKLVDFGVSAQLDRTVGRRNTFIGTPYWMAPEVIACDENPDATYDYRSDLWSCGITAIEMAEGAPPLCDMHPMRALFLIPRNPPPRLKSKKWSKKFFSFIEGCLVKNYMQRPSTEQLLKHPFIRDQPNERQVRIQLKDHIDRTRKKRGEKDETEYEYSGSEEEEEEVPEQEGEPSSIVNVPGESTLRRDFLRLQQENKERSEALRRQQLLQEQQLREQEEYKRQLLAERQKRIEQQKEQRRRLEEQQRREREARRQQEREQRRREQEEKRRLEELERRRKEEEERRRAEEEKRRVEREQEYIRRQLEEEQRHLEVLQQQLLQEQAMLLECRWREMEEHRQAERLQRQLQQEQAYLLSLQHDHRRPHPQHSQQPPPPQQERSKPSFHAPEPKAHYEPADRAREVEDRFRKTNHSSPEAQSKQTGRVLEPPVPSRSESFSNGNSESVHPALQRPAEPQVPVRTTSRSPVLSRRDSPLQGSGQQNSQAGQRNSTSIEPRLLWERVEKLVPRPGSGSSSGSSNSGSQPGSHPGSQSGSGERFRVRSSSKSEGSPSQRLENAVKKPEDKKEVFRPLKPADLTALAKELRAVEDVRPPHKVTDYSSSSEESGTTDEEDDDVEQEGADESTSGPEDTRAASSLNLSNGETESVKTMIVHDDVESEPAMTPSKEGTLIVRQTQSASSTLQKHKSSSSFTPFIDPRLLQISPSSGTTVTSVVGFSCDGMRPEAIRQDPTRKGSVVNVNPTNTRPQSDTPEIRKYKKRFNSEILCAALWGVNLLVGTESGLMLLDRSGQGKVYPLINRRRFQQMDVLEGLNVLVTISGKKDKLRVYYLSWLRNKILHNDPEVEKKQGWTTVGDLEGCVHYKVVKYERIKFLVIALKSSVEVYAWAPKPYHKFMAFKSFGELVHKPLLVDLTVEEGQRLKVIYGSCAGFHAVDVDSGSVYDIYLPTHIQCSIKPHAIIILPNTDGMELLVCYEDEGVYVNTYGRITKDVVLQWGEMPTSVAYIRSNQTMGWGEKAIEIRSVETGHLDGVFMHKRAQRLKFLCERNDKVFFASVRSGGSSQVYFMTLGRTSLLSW

SW-620 [4] = experiment: Induction of apoptosis in human SW620 cells assessed as necrotic cells level at 1 uM incubated for 48 hrs by AAD-7 and FITC-annexin-V staining based flow cytometry (reference value: 0.027%); format: functional
[5] = AUC (0 to infinity) in C57BL/6J mouse at 5 mg/kg, iv by UPLC-MS analysis; format: ADME, organism-based; set-up: dose 5 mg/kg, route intravenous, time infinity; conditions: in vivo
In short: (§2)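 Male C57BL/6J mice, 2-3 months, 23-26 g. Single 5 mg/kg dose in 5% Kolliphor in saline, given iv (n=3) or by oral gavage (n=5). Tail-vein blood taken at 0.25, 0.5, 1, 4, 8 and 12 h and spun to plasma. Plasma analysed by LC-MS/MS on a triple quadrupole with a C18 column. Parameters from non-compartmental analysis.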

SW-620 [6] = experiment: Induction of apoptosis in human SW620 cells assessed as necrotic cells level at 10 uM incubated for 48 hrs by AAD-7 and FITC-annexin-V staining based flow cytometry (reference value: 0.027%); format: functional
SW-620 [7] = experiment: Growth inhibition of human SW620 cells over-expressing constitutively active beta-catenin S33Y mutant incubated for 72 hrs by Cell-titer-fluor reagent based assay; format: functional; conditions: SW-620, 72 h
In short: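 SW620 cells, parental, overexpressing β-catenin S33Y, or with Axin-1 knocked down by lentiviral shRNA. Treated with compound or vehicle for 72 h.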

[8] = Half life in C57BL/6J mouse at 5 mg/kg, iv by UPLC-MS analysis; format: ADME, organism-based; conditions: in vivo; in short: as §2
HEK293 = experiment: Induction of Axin-1 protein expression in recombinant human Wnt-3a-induced Wnt-HEK293 cells at 1 uM by Western blot analysis; format: functional, cell-based
[9] = Toxicity in C57BL/6 mouse assessed as effect on glucose level at 100 mg/kg/day, ip for 21 days; format: organism-based; conditions: in vivo, 504 h
[10] = target: Cyclin-dependent kinase 17 (Homo sapiens) (UniProt Q00537); experiment: Inhibition of CDK17 (unknown origin) at 1000 nM relative to control; in short: as §1
Cyclin-dependent kinase 17 (Homo sapiens), sequence (Q00537 whole entry, looked up): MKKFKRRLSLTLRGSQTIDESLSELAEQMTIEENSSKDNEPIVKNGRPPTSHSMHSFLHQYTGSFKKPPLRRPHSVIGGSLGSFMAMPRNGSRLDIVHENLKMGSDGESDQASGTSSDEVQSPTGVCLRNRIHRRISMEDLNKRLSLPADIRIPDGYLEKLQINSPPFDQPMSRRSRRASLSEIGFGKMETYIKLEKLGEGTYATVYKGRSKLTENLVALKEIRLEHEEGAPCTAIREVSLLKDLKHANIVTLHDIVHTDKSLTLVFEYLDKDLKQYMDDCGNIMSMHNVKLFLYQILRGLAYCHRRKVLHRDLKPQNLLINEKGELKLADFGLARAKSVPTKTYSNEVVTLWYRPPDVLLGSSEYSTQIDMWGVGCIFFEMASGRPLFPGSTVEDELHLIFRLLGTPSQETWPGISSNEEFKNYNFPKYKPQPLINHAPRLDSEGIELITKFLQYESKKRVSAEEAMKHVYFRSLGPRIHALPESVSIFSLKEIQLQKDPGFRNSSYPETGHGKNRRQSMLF

Homo sapiens = species on record: Homo sapiens; experiment: Inhibition of Wnt/beta-Catenin signaling in human SW620 cells assessed as reduction in MMP7 mRNA expression at 10 uM incubated for 24 hrs by real-time PCR analysis; format: cell-based
In short: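 SW620 cells (RPMI 1640, 10% FBS) in 6-well plates, incubated 24 h, then treated with compound at several concentrations, three replicates each, for 24 h. Total RNA isolated with Trizol/phenol-chloroform; 2 µg reverse transcribed; Wnt target gene mRNA quantified by PCR.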

SW-620 [11] = experiment: Inhibition of colony formation in human SW620 cells incubated for 14 days by crystal violet staining based assay; format: functional, cell-based
In short: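 SW480, SW620 or HT29 cells seeded at 300/well in 3 mL medium in 6-well plates with a concentration series of compound. After 14 days, fixed in 4% formaldehyde and stained with 0.5% crystal violet in 25% aqueous MeOH; colonies photographed.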

Mus musculus = experiment: Inhibition of Wnt/beta-Catenin signaling in nude mouse xenografted with human SW620 cells assessed as reduction in MMP7 mRNA expression at 50 mg/kg, ip QD for 32 consecutive days by RT-PCR analysis; format: organism-based; conditions: in vivo
In short: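 Six-week-old nude mice implanted subcutaneously in the right flank with 2×10^6 SW620 cells. Randomized at mean tumor volume 100–200 mm³, n = 6/group. Dosed IP once daily for 32 days at 10 or 50 mg/kg, or vehicle (10% DMSO, 10% Kolliphor, 80% saline). Tumors collected at day 32; Axin-2, MMP-7 and S100A4 expression measured by RT-PCR.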

SW-620 [12] = experiment: Antitumor activity against human SW620 cells xenografted in nude mouse assessed as reduction in tumor volume at 50 mg/kg, ip QD for 32 consecutive days relative to control; format: functional; set-up: scale not given: the % may be the effect or the level left
In short: (§3)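 Six-week-old nude mice injected subcutaneously with 2×10^6 SW620 cells. Randomised at mean tumor volume 100–200 mm³ (n=6/group). Given 10 or 50 mg/kg ip daily for 32 consecutive days; vehicle 10% DMSO, 10% Kolliphor, 80% saline. Tumor volume measured every other day. Tumors weighed after euthanasia at day 32. t test against vehicle.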

SW-620 [13] = experiment: Induction of apoptosis in human SW620 cells assessed as late apoptotic cells level at 3 uM incubated for 48 hrs by AAD-7 and FITC-annexin-V staining based flow cytometry (reference value: 7.6%); format: functional
[14] = Toxicity in C57BL/6 mouse assessed as effect on body weight at 100 mg/kg/day, ip for 21 days; format: organism-based; conditions: in vivo, 504 h
[15] = Toxicity in C57BL/6 mouse assessed as effect on ALT level at 100 mg/kg/day, ip for 21 days; format: organism-based; conditions: in vivo, 504 h
[16] = Half life in C57BL/6J mouse at 5 mg/kg, po by UPLC-MS analysis; format: ADME, organism-based; conditions: in vivo; in short: as §2
[17] = target: AMP-activated protein kinase, AMPK (Homo sapiens) (UniProt P54646+O43741+P54619+Q9UGJ0+Q9Y478+Q13131+Q9UGI9); experiment: Activation of AMPK in HEK293 cells with Axin-1 knockdown assessed as increase in AMPK phosphorylation at T172 residue at 10 uM incubated for 24 hrs by Western blot analysis; format: cell-based
SW480 = experiment: Growth inhibition of human SW480 cells at 50 uM by Cell-titer-fluor reagent based assay relative to control; format: functional; conditions: read-out: GI
SW-620 [18] = experiment: Induction of apoptosis in human SW620 cells assessed as viable cells level at 1 uM incubated for 48 hrs by AAD-7 and FITC-annexin-V staining based flow cytometry (reference value: 73.8%); format: functional
SW-620 [19] = experiment: Antitumor activity against human SW620 cells xenografted in nude mouse assessed as reduction in tumor weight at 50 mg/kg, ip QD for 32 consecutive days; format: functional, organism-based; in short: as §3
[20] = Inhibition of Wnt/beta-Catenin signaling in human SW480 cells incubated for 24 hrs by TCF/LEF dual-luciferase reporter assay; format: cell-based; conditions: SW480, 24 h
In short: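 SW480 or SW620 cells seeded at 200,000/well and transiently transfected 24 h later with TOPflash firefly luciferase plus pRLTK-Renilla using lipofectamine 2000. After 16 h the medium was replaced with compound at a range of concentrations, three replicates each. Dual firefly/Renilla luciferase read 24 h later.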

[21] = AUC (0 to infinity) in C57BL/6J mouse at 5 mg/kg, po by UPLC-MS analysis; format: ADME, organism-based; set-up: dose 5 mg/kg, time infinity, route oral; conditions: in vivo; in short: as §2

Which results are given for `Cc1c(C(=O)Nc2ccc3ccccc3n2)cnn1-c1ccccc1Br`?
inhibition [1]: Active; Activity (SW-620 [2]): 23.4%; inhibition [3]: Active; Activity (SW-620 [4]): 0%; AUC(0-inf) [5]: 57.5 µg·h/mL; Activity (SW-620 [6]): 0.00722%; IC50 (SW-620 [7]): 0.0678 µM; half-life [8]: 3.1 h; Activity (HEK293): Active; Activity [9]: Non-Toxic; inhibition [10]: Active; inhibition (Homo sapiens): Active; inhibition (SW-620 [11]): Dose-dependent effect; inhibition (INH) (Mus musculus): Active; Activity (SW-620 [12]): 49%; Activity (SW-620 [13]): 19.2%; Activity [14]: Non-Toxic; Activity [15]: Non-Toxic; half-life [16]: 2.9 h; Activity [17]: inactive; inhibition of growth at 50 µM (SW480): > 50%; Activity (SW-620 [18]): 67.1%; Activity (SW-620 [19]): Active; IC50 [20]: 0.00115 µM; AUC(0-inf) [21]: 13.2 µg·h/mL
